Assay results from ChEMBL document CHEMBL4118023, “Bioactive Pentacyclic Triterpene Ester Derivatives from Alnus viridis ssp. viridis Bark” (J Nat Prod, 2017).

Tests used:
[1] = tested on: MRC5; test: Cytotoxicity against human MRC5 cells assessed as reduction in cell viability after 48 hrs by MTT assay; format: cell-based; conditions: MRC5, 48 h
Summary of the method: (§1)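 Cells seeded at 1 × 10^4 per well, 24 h at 37 °C, 5% CO2, in RPMI-1640 with 10% FBS, penicillin and streptomycin. Compounds were prepared from DMSO stocks (50 mg/mL) and added at 2.5–50.0 μg/mL for 48 h; DMSO controls. MTT read-out; IC50 taken from a sigmoidal dose–response fit of % viability versus log concentration by nonlinear regression.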

[2] = tested on: A-375; test: Cytotoxicity against human A375 cells assessed as reduction in cell viability after 48 hrs by MTT assay; format: functional, cell-based; conditions: for IC50: A-375, 48 h; summary of the method: as §1
[3] = tested on: A549; test: Cytotoxicity against human A549 cells assessed as reduction in cell viability after 48 hrs by MTT assay; format: functional, cell-based; conditions: for IC50: A549, 48 h; summary of the method: as §1
[4] = Selectivity index, ratio of IC50 for human MRC5 cells to IC50 for human A375 cells; format: toxicity; conditions: MRC5 cells versus A375 cells, read-out: Ratio IC50
Summary of the method: (§2)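 Selectivity index is the IC50 in noncancerous MRC5 cells divided by the IC50 in the cancer line.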

[5] = Selectivity index, ratio of IC50 for human MRC5 cells to IC50 for human A549 cells; format: toxicity; conditions: MRC5 cells versus A549 cells, read-out: Ratio IC50; summary of the method: as §2
[6] = tested on: A549; test: Induction of apoptosis in human A549 cells assessed as live cells at cytotoxic IC50 after 24 hrs by Annexin V-FITC/propidium iodide staining based flow cytometry (reference value: 96.02%); format: functional
[7] = tested on: A549; test: Induction of apoptosis in human A549 cells assessed as early apoptotic cells at cytotoxic IC50 after 24 hrs by Annexin V-FITC/propidium iodide staining based flow cytometry (reference value: 2.25%); format: functional
[8] = tested on: A549; test: Induction of apoptosis in human A549 cells assessed as late apoptotic cells at cytotoxic IC50 after 24 hrs by Annexin V-FITC/propidium iodide staining based flow cytometry (reference value: 1.02%); format: functional
[9] = tested on: A549; test: Induction of apoptosis in human A549 cells assessed as necrotic cells at cytotoxic IC50 after 24 hrs by Annexin V-FITC/propidium iodide staining based flow cytometry (reference value: 0.71%); format: functional

| Compound | IC50 [1] | Activity [2] | IC50 [2] | Activity [3] | IC50 [3] | selectivity ratio [4] | selectivity ratio [5] | Activity [6] | Activity [7] | Activity [8] | Activity [9] |
| --- | --- | --- | --- | --- | --- | --- | --- | --- | --- | --- | --- |
| C=C(C)[C@@H]1CC[C@]2(C(=O)O)CC[C@]3(CO)[C@H](CC[C@@H]4[C@@]5(C)C[C@@H](OC(=O)/C=C/c6ccc(O)c(O)c6)[C@H](OC(=O)/C=C\c6ccc(O)cc6)C(C)(C)[C@@H]5CC[C@]43C)[C@@H]12 | 10 µM | Dose-dependent effect | 3.8 µM | Dose-dependent effect | 5 µM | 2.66 | 2 | 86.87% | 11.92% | 0.28% | 0.93% |
| C=C(C)[C@@H]1CC[C@]2(C(=O)O)CC[C@]3(C)[C@H](CC[C@@H]4[C@@]5(C)C[C@@H](OC(=O)/C=C/c6ccc(O)c(O)c6)[C@H](O)C(C)(C)[C@@H]5CC[C@]43C)[C@@H]12 | 7.9 µM | Dose-dependent effect | 6.3 µM | Dose-dependent effect | 15.8 µM | 1.25 | 0.5 |  |  |  |  |
| C=C(C)[C@@H]1CC[C@]2(C(=O)O)CC[C@]3(CO)[C@H](CC[C@@H]4[C@@]5(C)C[C@@H](OC(=O)/C=C/c6ccc(O)c(O)c6)[C@H](OC(=O)/C=C/c6ccc(O)cc6)C(C)(C)[C@@H]5CC[C@]43C)[C@@H]12 | 7.8 µM | Dose-dependent effect | 6.3 µM | Dose-dependent effect | 6.3 µM | 1.25 | 1.25 |  |  |  |  |
| C=C(C)[C@@H]1CC[C@]2(C(=O)O)CC[C@]3(C)[C@H](CC[C@@H]4[C@@]5(C)CC[C@H](O)C(C)(C)[C@@H]5CC[C@]43C)[C@@H]12 [BETULINIC ACID] | 32.8 µM |  | 43.7 µM |  | 43.7 µM | 0.75 | 0.75 | 90.8% | 5.66% | 2.24% | 1.3% |
| C=C(C)[C@@H]1CC[C@]2(C(=O)O)CC[C@]3(CO)[C@H](CC[C@@H]4[C@@]5(C)C[C@@H](OC(=O)/C=C/c6ccc(O)c(O)c6)[C@H](O)C(C)(C)[C@@H]5CC[C@]43C)[C@@H]12 | 18.5 µM | Dose-dependent effect | 11.5 µM | Dose-dependent effect | 15.4 µM | 1.6 | 1.2 |  |  |  |  |
| C=C(C)[C@@H]1CC[C@]2(C(=O)O)CC[C@]3(COC(=O)/C=C/c4ccc(O)c(O)c4)[C@H](CC[C@@H]4[C@@]5(C)CCC(=O)C(C)(C)[C@@H]5CC[C@]43C)[C@@H]12 | 9.7 µM | Dose-dependent effect | 7.7 µM | Dose-dependent effect | 15.5 µM | 1.25 | 0.63 |  |  |  |  |
| CC1(C)CC[C@]2(C(=O)O)CC[C@]3(C)C(=CC[C@@H]4[C@@]5(C)C[C@@H](OC(=O)/C=C/c6ccc(O)c(O)c6)[C@H](O)C(C)(C)[C@@H]5CC[C@]43C)[C@@H]2C1 | 7.9 µM | Dose-dependent effect | 11.8 µM | Dose-dependent effect | 4.7 µM | 0.67 | 1.66 |  |  |  |  |
